Activity calls are given as the source filed them. The rule behind the calls is not given here.
Tests used:
[1] = molecular target: T1, Protein cereblon/Poly [ADP-ribose] polymerase 1 (Homo sapiens) (UniProt P09874+Q96SW2); assay: Protac activity at CRBN/PARP-1 in human SW1990 cells assessed as induction of PARP-1 degradation at 1 to 50 uM incubated for 24 hrs by Western blot analysis; assay type: cell-based; settings: dose 1-50 µM
Outline: (§1)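 SW1990 cells grown in high-glucose DMEM (25 mM glucose) with 10% FBS, 5% CO₂, 37 °C. Seeded and left 24 h, then exposed to DMSO or compound. Cells washed in PBS, lysed in RIPA, and cleared at 13 000 rpm for 15 min. Protein measured by BCA. 20−40 μg run on 10% SDS-PAGE, moved to PVDF, blocked 1 h in 5% milk or BSA, primary antibodies 1:1000 overnight at 4 °C, ECL detection.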

[2] = molecular target: T2, Protein cereblon/Epidermal growth factor receptor (Homo sapiens) (UniProt P00533+Q96SW2); assay: Protac activity at CRBN/EGFR in human SW1990 cells assessed as induction of EGFR degradation at 1 to 50 uM incubated for 24 hrs by Western blot analysis; assay type: cell-based; settings: dose 1-50 µM; outline: as §1
NCI-H1299 = assay: cells; assay type: functional, cell-based; settings: Homo sapiens, NCI-H1299, 72 h
[3] = molecular target: T1, Protein cereblon/Poly [ADP-ribose] polymerase 1 (Homo sapiens); assay: Protac activity at CRBN/PARP-1 in human SW1990 cells assessed as decrease of PARP-1 expression level at 1 to 50 uM pretreated with proteasome inhibitor MG132 for 4 hr followed by incubation with compound for 24 hrs by Western blot analysis; assay type: cell-based; settings: dose 1-50 µM; outline: as §1
[4] = molecular target: Poly [ADP-ribose] polymerase 1 (Homo sapiens, UniProt P09874); assay: Binding affinity to human GST-tagged PARP-1 ART domain (788 to 1014 residues) expressed in Escherichia coli BL21 (DE3) assessed as dissociation constant incubated for 30 mins by microscale thermophoresis analysis
[5] = molecular target: T2, Protein cereblon/Epidermal growth factor receptor (Homo sapiens); assay: Protac activity at CRBN/EGFR in human SW1990 cells assessed as decrease in EGFR expression level at 1 to 50 uM pretreated with proteasome inhibitor MG132 for 4 hr followed by incubation with compound for 24 hrs by Western blot analysis; assay type: cell-based; settings: dose 1-50 µM; outline: as §1
[6] = molecular target: Epidermal growth factor receptor (Homo sapiens, UniProt P00533); assay: biochemical; assay type: cell-based
[7] = molecular target: T2, Protein cereblon/Epidermal growth factor receptor (Homo sapiens); assay: Protac activity at CRBN/EGFR in human SW1990 cells assessed as induction of EGFR degradation at 5 uM measured after 6 to 48 hrs by Western blot analysis; assay type: cell-based; settings: time 6-48 hrs, TDE = time-dependent effect; outline: as §1
[8] = molecular target: T1, Protein cereblon/Poly [ADP-ribose] polymerase 1 (Homo sapiens); assay: Protac activity at CRBN/PARP-1 in human SW1990 cells assessed as induction of PARP-1 degradation at 5 uM measured after 6 to 48 hrs by Western blot analysis; assay type: cell-based; settings: time 6-48 hrs, TDE = time-dependent effect; outline: as §1
[9] = molecular target: T3, von Hippel-Lindau disease tumor suppressor/Epidermal growth factor receptor (Homo sapiens) (UniProt P00533+P40337); assay: Protac activity at VHL/EGFR in human NCI-H1299 cells assessed as induction of EGFR degradation at 4 uM incubated for 6 hrs by Western blot analysis; assay type: cell-based
Outline: (§2)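 NCI-H1299 cells grown in high-glucose DMEM with 10% FBS at 37 °C, 5% CO₂. Compound given after 24 h seeding. Lysis in RIPA, BCA protein assay, 20−40 μg on 10% SDS-PAGE, PVDF transfer, primary antibodies 1:1000 overnight at 4 °C, ECL. EGFR, p-EGFR and PARP probed.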

[10] = molecular target: T3, von Hippel-Lindau disease tumor suppressor/Epidermal growth factor receptor (Homo sapiens); assay: Protac activity at VHL/EGFR in human NCI-H1299 cells assessed as decrease in EGFR degradation at up to 15 uM pretreated with proteasome inhibitor MG132 for 4 hr followed by incubation with compound for 6 hrs by Western blot analysis; assay type: cell-based; settings: dose microM <=15, time 6.0 hrs; outline: as §2
[11] = molecular target: T4, von Hippel-Lindau disease tumor suppressor/Poly [ADP-ribose] polymerase 1 (Homo sapiens) (UniProt P09874+P40337); assay: Protac activity at VHL/PARP-1 in human NCI-H1299 cells assessed as induction of PARP degradation at 0.47 uM incubated for 36 hrs by Western blot analysis relative to control
[12] = molecular target: T4, von Hippel-Lindau disease tumor suppressor/Poly [ADP-ribose] polymerase 1 (Homo sapiens); assay: Protac activity at VHL/PARP-1 in human NCI-H1299 cells assessed as decrease of PARP-1 degradation at up to 15 uM pretreated with proteasome inhibitor MG132 for 4 hr followed by incubation with compound for 6 hrs by Western blot analysis; assay type: cell-based; settings: dose microM <=15, time 6.0 hrs; outline: as §2
[13] = molecular target: T4, von Hippel-Lindau disease tumor suppressor/Poly [ADP-ribose] polymerase 1 (Homo sapiens); assay: Protac activity at VHL/PARP-1 in human A-431 cells assessed as induction of PARP-1 degradation at 0.8 to 20 uM incubated for 36 hrs by Western blot analysis; assay type: cell-based; settings: dose 0.8-20 µM
[14] = molecular target: T4, von Hippel-Lindau disease tumor suppressor/Poly [ADP-ribose] polymerase 1 (Homo sapiens); assay: Protac activity at VHL/PARP-1 in human NCI-H1299 cells assessed as induction of PARP degradation at 4 uM incubated for 6 hrs by Western blot analysis; assay type: cell-based; outline: as §2
[15] = molecular target: T3, von Hippel-Lindau disease tumor suppressor/Epidermal growth factor receptor (Homo sapiens); assay: Protac activity at VHL/EGFR in human NCI-H1299 cells assessed as induction of EGFR degradation by measuring reduction in p-EGFR level at 15 uM incubated for 36 hrs by Western blot analysis; assay type: cell-based; outline: as §2
[16] = molecular target: T3, von Hippel-Lindau disease tumor suppressor/Epidermal growth factor receptor (Homo sapiens); assay: Protac activity at VHL/EGFR in human A-431 cells assessed as induction of EGFR degradation at 0.8 to 20 uM incubated for 36 hrs by Western blot analysis; assay type: cell-based; settings: dose 0.8-20 µM

T3 sequence (P00533 25-1210 limits assumed): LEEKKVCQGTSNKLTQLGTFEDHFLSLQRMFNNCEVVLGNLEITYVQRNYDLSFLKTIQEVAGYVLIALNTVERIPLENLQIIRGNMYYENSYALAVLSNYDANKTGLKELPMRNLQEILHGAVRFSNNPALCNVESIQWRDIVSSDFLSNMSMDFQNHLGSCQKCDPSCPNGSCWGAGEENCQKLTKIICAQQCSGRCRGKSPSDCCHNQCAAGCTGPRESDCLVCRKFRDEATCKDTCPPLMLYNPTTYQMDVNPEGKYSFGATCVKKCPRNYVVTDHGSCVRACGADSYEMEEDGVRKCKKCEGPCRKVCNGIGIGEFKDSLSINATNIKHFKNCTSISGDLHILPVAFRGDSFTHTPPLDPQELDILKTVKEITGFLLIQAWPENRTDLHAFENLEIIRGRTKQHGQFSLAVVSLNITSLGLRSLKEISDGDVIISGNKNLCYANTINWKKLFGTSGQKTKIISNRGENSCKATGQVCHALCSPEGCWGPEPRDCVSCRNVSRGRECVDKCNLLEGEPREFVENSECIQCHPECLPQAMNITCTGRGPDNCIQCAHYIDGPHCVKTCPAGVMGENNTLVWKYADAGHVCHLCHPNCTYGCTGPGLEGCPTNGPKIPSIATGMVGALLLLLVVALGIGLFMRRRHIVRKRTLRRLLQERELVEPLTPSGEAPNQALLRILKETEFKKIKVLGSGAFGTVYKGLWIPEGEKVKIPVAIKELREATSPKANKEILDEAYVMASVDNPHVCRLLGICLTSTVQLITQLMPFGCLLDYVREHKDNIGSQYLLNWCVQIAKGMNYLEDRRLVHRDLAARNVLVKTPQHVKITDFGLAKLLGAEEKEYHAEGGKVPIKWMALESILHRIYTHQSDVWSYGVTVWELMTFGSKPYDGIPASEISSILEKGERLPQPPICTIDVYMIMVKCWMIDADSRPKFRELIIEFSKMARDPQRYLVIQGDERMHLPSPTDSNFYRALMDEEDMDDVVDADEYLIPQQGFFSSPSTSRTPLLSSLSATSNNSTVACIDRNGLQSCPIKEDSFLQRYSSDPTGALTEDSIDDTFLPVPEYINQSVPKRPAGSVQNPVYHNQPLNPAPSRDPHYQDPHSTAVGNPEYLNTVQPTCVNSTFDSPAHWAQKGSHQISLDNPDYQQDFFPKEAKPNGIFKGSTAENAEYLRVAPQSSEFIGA
T3 sequence (P40337 whole entry partner): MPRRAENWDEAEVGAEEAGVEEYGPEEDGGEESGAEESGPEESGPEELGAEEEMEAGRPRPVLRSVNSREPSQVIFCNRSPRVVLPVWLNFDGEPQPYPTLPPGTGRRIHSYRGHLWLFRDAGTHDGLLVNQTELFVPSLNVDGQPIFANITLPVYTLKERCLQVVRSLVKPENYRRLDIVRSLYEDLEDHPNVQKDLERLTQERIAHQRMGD
T2 sequence (P00533 25-1210 limits assumed): as the sequence (P00533 25-1210 limits assumed) above
T2 sequence (Q96SW2 whole entry partner): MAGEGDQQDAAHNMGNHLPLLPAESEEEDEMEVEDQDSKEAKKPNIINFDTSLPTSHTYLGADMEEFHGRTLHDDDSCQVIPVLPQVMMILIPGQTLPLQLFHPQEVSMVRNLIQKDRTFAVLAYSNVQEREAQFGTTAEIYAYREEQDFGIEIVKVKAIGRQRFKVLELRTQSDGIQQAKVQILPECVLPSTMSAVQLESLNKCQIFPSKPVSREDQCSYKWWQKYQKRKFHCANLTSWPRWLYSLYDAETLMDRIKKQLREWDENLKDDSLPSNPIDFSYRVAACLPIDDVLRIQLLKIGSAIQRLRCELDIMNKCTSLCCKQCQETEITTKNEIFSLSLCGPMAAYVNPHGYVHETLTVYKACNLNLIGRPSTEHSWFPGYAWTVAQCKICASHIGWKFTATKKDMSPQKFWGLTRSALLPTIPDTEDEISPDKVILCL
T4 sequence (P09874 whole entry, looked up): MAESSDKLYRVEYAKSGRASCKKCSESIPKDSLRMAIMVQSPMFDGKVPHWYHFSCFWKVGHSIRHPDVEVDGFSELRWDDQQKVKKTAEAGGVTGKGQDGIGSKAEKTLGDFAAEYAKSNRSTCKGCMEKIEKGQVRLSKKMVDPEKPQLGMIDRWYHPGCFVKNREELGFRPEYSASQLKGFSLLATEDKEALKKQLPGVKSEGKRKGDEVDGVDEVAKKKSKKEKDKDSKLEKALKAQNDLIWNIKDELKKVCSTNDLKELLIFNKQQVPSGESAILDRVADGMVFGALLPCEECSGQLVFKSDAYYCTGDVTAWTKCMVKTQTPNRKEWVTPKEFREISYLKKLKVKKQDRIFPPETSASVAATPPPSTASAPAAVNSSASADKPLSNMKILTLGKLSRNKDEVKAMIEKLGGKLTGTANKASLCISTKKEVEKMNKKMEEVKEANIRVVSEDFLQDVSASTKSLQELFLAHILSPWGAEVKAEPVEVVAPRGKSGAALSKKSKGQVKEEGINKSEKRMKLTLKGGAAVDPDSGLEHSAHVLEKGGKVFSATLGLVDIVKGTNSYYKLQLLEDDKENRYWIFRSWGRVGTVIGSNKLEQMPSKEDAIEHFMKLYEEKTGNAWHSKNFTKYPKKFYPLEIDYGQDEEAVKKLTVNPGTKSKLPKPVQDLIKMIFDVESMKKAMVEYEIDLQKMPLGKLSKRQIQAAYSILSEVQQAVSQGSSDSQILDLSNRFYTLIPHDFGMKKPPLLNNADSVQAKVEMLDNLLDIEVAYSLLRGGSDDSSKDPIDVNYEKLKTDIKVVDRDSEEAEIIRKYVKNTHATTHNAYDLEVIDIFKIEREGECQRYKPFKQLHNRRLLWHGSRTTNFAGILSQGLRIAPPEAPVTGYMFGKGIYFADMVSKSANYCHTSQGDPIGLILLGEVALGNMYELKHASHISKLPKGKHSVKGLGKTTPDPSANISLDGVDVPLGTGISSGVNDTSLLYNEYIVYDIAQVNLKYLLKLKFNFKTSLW
T4 sequence (P40337 whole entry, looked up): as the sequence (P40337 whole entry partner) above
Chain of Poly [ADP-ribose] polymerase 1 (P09874 whole entry, the tested form may be a part): as the sequence (P09874 whole entry, looked up) above

COc1cc2ncnc(Nc3ccc(F)c(Cl)c3)c2cc1OCCCCCC(=O)NC(COCc1cn(CCOCCOCCNc2cccc3c2C(=O)N(C2CCC(=O)NC2=O)C3=O)nn1)C(=O)NCCCCCC(=O)N1CCN(C(=O)c2cc(Cc3n[nH]c(=O)c4ccccc34)ccc2F)CC1 (centres undefined)
Activity [1]: Active
Activity [2]: Active

COc1cc2ncnc(Nc3ccc(F)c(Cl)c3)c2cc1OCCCC(=O)NCc1cn(CCOCCNc2cccc3c2C(=O)N(C2CCC(=O)NC2=O)C3=O)nn1 (centres undefined)
Activity [2]: Active

COc1cc2ncnc(Nc3ccc(F)c(Cl)c3)c2cc1OCCCC(=O)NC(COCc1cn(CCOCCNc2cccc3c2C(=O)N(C2CCC(=O)NC2=O)C3=O)nn1)C(=O)N1CCN(C(=O)c2cc(Cc3n[nH]c(=O)c4ccccc34)ccc2F)CC1 (centres undefined)
Activity [1]: Active
Activity [2]: Active

O=C1CCC(N2C(=O)c3cccc(NCCOCCn4cc(CCC(=O)N5CCN(C(=O)c6cc(Cc7n[nH]c(=O)c8ccccc78)ccc6F)CC5)nn4)c3C2=O)C(=O)N1 (centres undefined)
Activity [1]: Active
Activity [2]: Active

O=C(c1cc(Cc2n[nH]c(=O)c3ccccc23)ccc1F)N1CCN(C(=O)C2CC2)CC1 [OLAPARIB]
IC50 (NCI-H1299): 35.9 µM

COc1cc2ncnc(Nc3ccc(F)c(Cl)c3)c2cc1OCC(=O)NC(Cc1ccc(OCc2cn(CCOCCNc3cccc4c3C(=O)N(C3CCC(=O)NC3=O)C4=O)nn2)cc1)C(=O)N1CCN(C(=O)c2cc(Cc3n[nH]c(=O)c4ccccc34)ccc2F)CC1 (centres undefined)
Activity [1]: Active
Activity [3]: Active
Kd [4]: 7.89 µM
Activity [2]: Active
Activity [5]: Active
Kd [6]: 2.74 µM
Activity [7]: Tde
Activity [8]: Tde

COc1cc2ncnc(Nc3ccc(F)c(Cl)c3)c2cc1OCCCC(=O)NC(COCc1cn(CCOCCNc2cccc3c2C(=O)N(C2CCC(=O)NC2=O)C3=O)nn1)C(=O)NCCCC(=O)N1CCN(C(=O)c2cc(Cc3n[nH]c(=O)c4ccccc34)ccc2F)CC1 (centres undefined)
Activity [1]: Active
Activity [2]: Active

COc1cc2ncnc(Nc3ccc(F)c(Cl)c3)c2cc1OCCCCCC(=O)NC(COCc1cn(CCCC(=O)N[C@H](C(=O)N2C[C@H](O)C[C@H]2C(=O)NCc2ccc(-c3scnc3C)cc2)C(C)(C)C)nn1)C(=O)NCCCCCC(=O)N1CCN(C(=O)c2cc(Cc3n[nH]c(=O)c4ccccc34)ccc2F)CC1 (some centres undefined)
Activity [9]: Active
Activity [10]: Active
Activity [11]: 50%
Activity [12]: Active
Activity [13]: Active
Activity [14]: Active
Activity [15]: Active
IC50 (NCI-H1299): 19.9 µM
Kd [4]: 12.8 µM
Activity [16]: Active
Kd [6]: 5.47 µM
